Consider one molecule from ChEMBL document CHEMBL3994609, “Model-Based Discovery of Synthetic Agonists for the Zn2+-Sensing G-Protein-Coupled Receptor 39 (GPR39) Reveals Novel Biological Functions” (J Med Chem, 2017).

The target in data set [1] is T1, G-protein coupled receptor 39 (Homo sapiens, UniProt O43194).
T1 sequence (O43194 whole entry): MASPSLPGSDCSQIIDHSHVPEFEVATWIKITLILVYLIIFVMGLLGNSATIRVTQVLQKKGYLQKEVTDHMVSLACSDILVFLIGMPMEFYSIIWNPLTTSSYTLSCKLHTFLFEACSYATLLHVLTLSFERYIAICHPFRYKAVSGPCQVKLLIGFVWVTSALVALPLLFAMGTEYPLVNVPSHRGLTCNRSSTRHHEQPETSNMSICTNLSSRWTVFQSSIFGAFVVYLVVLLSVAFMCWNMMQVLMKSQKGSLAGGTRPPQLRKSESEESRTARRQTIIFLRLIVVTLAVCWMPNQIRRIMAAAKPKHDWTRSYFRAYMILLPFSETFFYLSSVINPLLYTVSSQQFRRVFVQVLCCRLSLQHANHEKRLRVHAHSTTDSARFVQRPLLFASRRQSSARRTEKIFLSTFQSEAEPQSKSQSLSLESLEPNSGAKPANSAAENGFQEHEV
The data set is described as follows: Agonist activity at human GPR39 expressed in HEK293 cells co-expressing Galphaq assessed as myo-[2-3H]inositol phosphate accumulation measured after 75 mins by scintillation proximity assay. The format is functional, cell-based. On the technique in general: Scintillation proximity formats need no separation of bound from free tracer.

Data set [2] can be described thus: Intrinsic clearance in human liver microsomes assessed per mg protein at 3 uM measured after 45 mins by LC-MS/MS analysis. The note with it: read-out: CLH. Type of data set: ADME, microsome. (Liver microsomes are vesicles of endoplasmic reticulum, rich in cytochrome P450 enzymes.)
The subject of another data set is Plasma. The experiment in a line: Drug uptake in mouse plasma at 30 to 60 mg/kg, po administered via gavage measured after 30 to 240 mins by LC-MS/MS analysis. The format is ADME, organism-based. The note with it: in vivo. An outline of the steps:
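Mice dosed orally at 30 mg/kg and 60 mg/kg; plasma compound concentration followed from 30 to 240 min.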

Data set [3] concerns the target T2, C-C chemokine receptor type 1 (Homo sapiens) (UniProt P32246).
T2 sequence (whole entry): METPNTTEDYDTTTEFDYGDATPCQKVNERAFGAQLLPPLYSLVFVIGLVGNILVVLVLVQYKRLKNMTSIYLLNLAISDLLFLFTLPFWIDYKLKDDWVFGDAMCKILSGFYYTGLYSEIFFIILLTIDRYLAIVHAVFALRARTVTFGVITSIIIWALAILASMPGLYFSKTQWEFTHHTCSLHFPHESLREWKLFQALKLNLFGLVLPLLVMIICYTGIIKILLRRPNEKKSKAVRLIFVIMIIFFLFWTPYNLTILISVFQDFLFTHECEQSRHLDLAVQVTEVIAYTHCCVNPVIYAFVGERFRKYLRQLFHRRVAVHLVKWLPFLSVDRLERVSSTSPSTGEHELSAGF
The data set is described as follows: Agonist activity at full length human CCR1 assessed as myo-[2-3H]inositol phosphate accumulation measured after 75 mins by scintillation proximity assay. Type of data set: functional.

The next data set concerns Pancreatic islet. The data set is described as follows: Induction of glucose-stimulated insulin release in mouse pancreatic islets at 1 uM pretreated for 24 hrs followed by glucose addition measured after 30 mins. The format is functional, cell-based. The procedure, abridged:
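Islets isolated from GPR39-deficient mice and wild-type littermates on five independent days, 2 to 3 mice per day; insulin secretion measured with vehicle or 1 μM compound.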

Data set [4] concerns the target T3, G-protein coupled receptor 39 (Mus musculus) (UniProt Q5U431).
T3 sequence (whole entry): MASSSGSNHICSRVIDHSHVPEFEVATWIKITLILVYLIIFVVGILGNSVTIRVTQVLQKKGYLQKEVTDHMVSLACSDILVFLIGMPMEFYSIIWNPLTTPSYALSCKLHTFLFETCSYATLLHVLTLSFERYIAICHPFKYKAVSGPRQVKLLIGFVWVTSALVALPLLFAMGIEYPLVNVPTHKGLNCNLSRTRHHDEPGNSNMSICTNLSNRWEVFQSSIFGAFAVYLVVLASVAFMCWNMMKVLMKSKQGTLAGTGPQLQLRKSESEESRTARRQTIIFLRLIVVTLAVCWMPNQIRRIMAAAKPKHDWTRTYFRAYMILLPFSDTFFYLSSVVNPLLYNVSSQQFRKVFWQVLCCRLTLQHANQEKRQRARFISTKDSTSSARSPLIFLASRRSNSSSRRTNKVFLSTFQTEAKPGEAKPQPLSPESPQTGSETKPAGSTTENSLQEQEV
The data set is described as follows: Agonist activity at GPR39 in primary gastric mucosal cells isolated from C57BL/6 mouse assessed as inhibition of isoproterenol-induced ghrelin secretion at 1 uM in presence of 10 uM of Zn2+ and somatostatin receptor antagonist BIM-23627 measured after 4 hrs by ELISA. An outline of the steps: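 Primary gastric mucosal cell cultures from mice, incubated the day after preparation with ligands at 1 μM with 10 μM Zn2+ (with or without a somatostatin receptor antagonist) in triplicate for 4 h. Acyl-ghrelin in supernatant measured by ELISA, expressed as percent of medium-alone cells; n=5–7; unpaired t-test with Welch's correction versus vehicle.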
In general terms: ELISA stands for enzyme-linked immunosorbent assay.

Data set [5] deals with Primary gastric mucosal cell. The data set is described as follows: Induction of CGRP-induced somatostatin release in primary gastric mucosal cells isolated from GPR39 deficient C57BL/6 mouse at 1 uM in presence of 10 uM of Zn2+ measured after 4 hrs by radioimmunoassay. Type of data set: functional, cell-based. The procedure, abridged: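 Primary gastric mucosal cells from GPR39-KO mice, day after preparation, exposed to ligands (1 μM, 10 μM Zn2+) in triplicate for 4 h; supernatant somatostatin measured by in-house RIA and expressed as percent of medium-alone secretion; 10 nM CGRP used as a comparator stimulus; n=2.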

Data set [6] has as its target T3, G-protein coupled receptor 39 (Mus musculus). The data set is described as follows: Agonist activity at GPR39 in primary gastric mucosal cells isolated from C57BL/6 mouse assessed as inhibition of basal ghrelin secretion at 1 uM in presence of 10 uM of Zn2+ measured after 4 hrs by ELISA relative to basal level.

The source made the active and inactive calls. The calls are words filed in the database; no cut-off is given here.

A word on the EC50: it is the concentration that produces a half-maximal response. One may read the inhibition as the percentage by which the read-out fell short of the control.

Consider `Cc1nn(-c2ncnc3nc[nH]c23)c2c1C(c1ccc(F)cc1Cl)CC(=O)N2` (stereo not drawn), for which the half-maximal effective concentration (EC50) in data set [1] was found to be 280 nM. Besides, the microsomal CLint at 3 µM in data set [2] is 23.7 µL/min/mg. For the same molecule, in the data set with Plasma, the Drug uptake entry is “Active”. Moreover, the outcome (in data set [3]; with Pancreatic islet; in data set [5]) was inactive. The inhibition entry in data set [4] was “inactive”. Moreover, the inhibition in data set [6] was 79%.
